Measurements reported in ChEMBL document CHEMBL2086336, “Small molecule suppression of carbapenem resistance in NDM-1 producing Klebsiella pneumoniae” (ACS Med Chem Lett, 2012).
Activity calls are given as the source filed them.

Tests used:
Klebsiella pneumoniae [1] = test: Antibacterial activity against Klebsiella pneumoniae BAA 2146 expressing NDM-1 after 16 hrs by broth microdilution technique; format: functional; details: BAA 2146, 16 h
Procedure, shortened: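 MIC of the 2-AI compound alone, determined by modified broth microdilution in cation-adjusted Mueller Hinton broth (CAMHB).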

Klebsiella pneumoniae [2] = test: Potentiation of meropenem antibacterial activity against Klebsiella pneumoniae BAA 2146 expressing NDM-1 assessed as reduction in meropenem MIC at 50 uM after 16 hrs by broth microdilution technique; format: functional, organism-based
Procedure, shortened: (§1)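 Modified broth microdilution: imipenem or meropenem MIC measured in CAMHB supplemented with a fixed concentration of the 2-AI compound. Fold reduction is taken against the carbapenem MIC without compound.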

Klebsiella pneumoniae [3] = test: Potentiation of imipenem antibacterial activity against Klebsiella pneumoniae BAA 2146 expressing NDM-1 assessed as reduction in imipenem MIC at 50 uM after 16 hrs by broth microdilution technique; format: functional; procedure, shortened: as §1
Klebsiella pneumoniae [4] = test: Potentiation of meropenem antibacterial activity against Klebsiella pneumoniae BAA 2146 expressing NDM-1 assessed as reduction in meropenem MIC at 30 uM after 16 hrs by broth microdilution technique; format: functional; procedure, shortened: as §1
Klebsiella pneumoniae [5] = test: Potentiation of imipenem antibacterial activity against Klebsiella pneumoniae BAA 2146 expressing NDM-1 assessed as reduction in imipenem MIC at 30 uM after 16 hrs by broth microdilution technique; format: functional; procedure, shortened: as §1
Klebsiella pneumoniae [6] = test: Antibacterial activity against Klebsiella pneumoniae BAA 2146 expressing NDM-1 assessed as intact to permeabilized cell membrane ratio at 30 uM after 1 hr by SYTO9/PI-based fluorimetry relative to control; format: functional
Procedure, shortened: (§2)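 Membrane damage was measured by Baclight assay after 1 h exposure of the NDM-1 strain to compound. The intact/permeabilized membrane ratio is expressed as % of DMSO-only treated control bacteria.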

Klebsiella pneumoniae [7] = test: Antibacterial activity against Klebsiella pneumoniae BAA 2146 expressing NDM-1 assessed as intact to permeabilized cell membrane ratio at 50 uM after 1 hr by SYTO9/PI-based fluorimetry relative to control; format: functional; procedure, shortened: as §2
Klebsiella pneumoniae [8] = test: Potentiation of carbapenem antibacterial activity against Klebsiella pneumoniae BAA 2146 expressing NDM-1 assessed as reduction in carbapenem MIC at 50 uM after 16 hrs by broth microdilution technique; format: functional
Procedure, shortened: (§3)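 Modified broth microdilution in cation-adjusted Mueller Hinton broth. The adjuvant's own MIC is measured first in CAMHB. Antibiotic MICs (imipenem/meropenem, or cefotaxime for the ESBL strain) are then determined in CAMHB supplemented with the 2-aminoimidazole at a fixed concentration of ≤30% of its own MIC. Reduction is reported as fold change versus the antibiotic MIC without adjuvant.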

Klebsiella pneumoniae [9] = test: Potentiation of imipenem antibacterial activity against Klebsiella pneumoniae BAA 1705 expressing KPC-2 assessed as reduction in imipenem MIC at 30 uM after 16 hrs by broth microdilution technique; format: functional; procedure, shortened: as §3
Klebsiella pneumoniae [10] = test: Potentiation of imipenem antibacterial activity against Klebsiella pneumoniae BAA 2146 expressing NDM-1 assessed as increase in log reduction in CFU of imipenem at 30 uM at 4 to 16 hrs relative to control; format: functional, organism-based
Procedure, shortened: (§4)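 Time-kill: cultures grown in CAMHB with imipenem (2–32 μg/mL) with or without 30 μM compound. Bacteria were plated at time points up to 16 h and viable CFU enumerated. Log reduction in CFU/mL is relative to untreated control; ≥2 log₁₀ drop versus antibiotic alone counted as synergy.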

[11] = Hemolytic activity against defibrinated sheep blood after 1 hr by UV-spectrophotometry; format: ADME, tissue-based, Ovis aries; details: read-out: HD50
Procedure, shortened: (§5)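 Hemolysis was tested on mechanically defibrinated sheep blood. Lysis is expressed relative to a positive control. HD₅₀ is the concentration lysing 50% of cells versus that control.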

Klebsiella pneumoniae [12] = test: Potentiation of imipenem antibacterial activity against Klebsiella pneumoniae BAA 2146 expressing NDM-1 assessed as decreased regrowth at 30 uM at 4 to 16 hrs relative to control; format: functional, organism-based
Procedure, shortened: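 Time-kill: K. pneumoniae BAA-2146 (NDM-1) grown in CAMHB with imipenem (2, 8 or 32 μg/mL in figure; 16 and 4 μg/mL also reported) with or without additive at 30 μM. Viable CFU counted by plating at time points up to 16 h; log reduction in CFU/mL versus untreated control. Synergy defined as ≥2 log10 CFU decrease versus antibiotic alone.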

[13] = Hemolytic activity against defibrinated sheep blood at 30 uM after 1 hr by UV-spectrophotometry relative to control; format: ADME, tissue-based, Ovis aries; details: read-out: Activity; procedure, shortened: as §5
Klebsiella pneumoniae [14] = test: Potentiation of imipenem antibacterial activity against Klebsiella pneumoniae BAA 2146 expressing NDM-1 assessed as reduction in imipenem MIC at 40 uM after 16 hrs by broth microdilution technique; format: functional
Klebsiella pneumoniae [15] = test: Potentiation of cefotaxime antibacterial activity against Klebsiella pneumoniae ATCC 700603 expressing extended spectrum beta-lactamase assessed as reduction in cefotaxime MIC at 30 uM after 16 hrs by broth microdilution technique; format: functional; procedure, shortened: as §3
Klebsiella pneumoniae [16] = test: Antibacterial activity against Klebsiella pneumoniae BAA 2146 expressing NDM-1 assessed as reduction in CFU at 30 uM after 16 hrs relative to control; format: functional, organism-based; procedure, shortened: as §4

SMILES	MIC (Klebsiella pneumoniae [1])	Activity (Klebsiella pneumoniae [2])	Activity (Klebsiella pneumoniae [3])	further results
Cl.Nc1nc(-c2ccc(-c3ccccc3)cc2)c[nH]1	> 200 µM			
CCCCCCc1ccc(-c2nc(N)[nH]c2CC(C)C)cc1.Cl	200 µM	inactive	inactive	
CCCCCCc1ccc(-c2nc(N)[nH]c2-c2ccccc2)cc1.Cl	> 200 µM	inactive	inactive	
CCCCCc1ccc(-c2c[nH]c(N)n2)cc1.Cl	100 µM			
CCCCCCc1ccc(-c2nc(N)[nH]c2CCC)cc1.Cl	100 µM			
CCCCCCc1ccc(-c2nc(N)[nH]c2C)cc1.Cl	100 µM			fold change (FC) (Klebsiella pneumoniae [4]): 8; fold change (FC) (Klebsiella pneumoniae [5]): 8
CCCCCCc1ccc(-c2nc(N)[nH]c2CCCCCC)cc1.Cl	> 200 µM			Activity (Klebsiella pneumoniae [6]): 8.13%; fold change (FC) (Klebsiella pneumoniae [4]): 2; Activity (Klebsiella pneumoniae [5]; 50 uM, in the assay text read “at 50 uM” for “at 30 uM”): inactive
CCCCCCc1ccc(-c2nc(N)[nH]c2Cc2ccccc2)cc1.Cl	> 200 µM	inactive	inactive	
CCCCCCCc1ccc(-c2c[nH]c(N)n2)cc1.Cl	200 µM			Activity (Klebsiella pneumoniae [7]): 21.2%; fold change (FC) (Klebsiella pneumoniae [8]): 2
CC(C)(C)c1ccc(-c2c[nH]c(N)n2)cc1.Cl	200 µM			
CCCCCCc1ccc(-c2c[nH]c(N)n2)cc1.Cl	100 µM			fold change (FC) (Klebsiella pneumoniae [9]): 16; Activity (Klebsiella pneumoniae [10]): Active; HC50 at 1 h [11]: > 500 µM; Activity (Klebsiella pneumoniae [12]): Active; Activity (Klebsiella pneumoniae [6]): 8.5%; fold change (FC) (Klebsiella pneumoniae [4]): 16; fold change (FC) (Klebsiella pneumoniae [3]): 256; hemolysis at 1 h, 30 µM [13]: 2.5%; fold change (FC) (Klebsiella pneumoniae [5]): 16; fold change (FC) (Klebsiella pneumoniae [14]): 64; fold change (FC) (Klebsiella pneumoniae [15]): 8; Activity (Klebsiella pneumoniae [16]): inactive
CCCCc1ccc(-c2c[nH]c(N)n2)cc1.Cl	200 µM			
CCCCCCc1ccc(-c2nc(N)[nH]c2-c2ccc3ccccc3c2)cc1.Cl	> 200 µM	inactive	inactive	
